Test results taken from article PMC6409185 (Investigational new drugs, 2018).

Columns and labels:
Format in all cases: biochemical
Conditions in all cases: relaxation assay in the presence of 100 μM compound
[1] = biological target: E. coli Topo I (Escherichia coli, UniProt P06612); test: Relaxation assay with E. coli Topo I
[2] = tested on: Calf Topo I (cTopo I); test: Relaxation assay for eukaryotic Topo I
Summary of the method: (§1)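 Commercial calf or human Topo I, 1 unit (the amount that fully relaxes 0.3 μg supercoiled pBR322), with 0.3 μg supercoiled pBR322 and test compound in 50 mM Tris-HCl pH 7.5, 100 mM NaCl, 10 mM MgCl2, 1 mM DTT, 50 μg/ml BSA. Run 15 min at 37°C, stopped with 25 mM EDTA. Products run on 1.2% agarose in TAE (2 V/cm, 15 h), stained with ethidium bromide, imaged and quantified.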

[3] = biological target: T1, hTopo I (Homo sapiens, UniProt P11387); test: Relaxation assay for eukaryotic Topo I
T1 sequence (P11387 1-765): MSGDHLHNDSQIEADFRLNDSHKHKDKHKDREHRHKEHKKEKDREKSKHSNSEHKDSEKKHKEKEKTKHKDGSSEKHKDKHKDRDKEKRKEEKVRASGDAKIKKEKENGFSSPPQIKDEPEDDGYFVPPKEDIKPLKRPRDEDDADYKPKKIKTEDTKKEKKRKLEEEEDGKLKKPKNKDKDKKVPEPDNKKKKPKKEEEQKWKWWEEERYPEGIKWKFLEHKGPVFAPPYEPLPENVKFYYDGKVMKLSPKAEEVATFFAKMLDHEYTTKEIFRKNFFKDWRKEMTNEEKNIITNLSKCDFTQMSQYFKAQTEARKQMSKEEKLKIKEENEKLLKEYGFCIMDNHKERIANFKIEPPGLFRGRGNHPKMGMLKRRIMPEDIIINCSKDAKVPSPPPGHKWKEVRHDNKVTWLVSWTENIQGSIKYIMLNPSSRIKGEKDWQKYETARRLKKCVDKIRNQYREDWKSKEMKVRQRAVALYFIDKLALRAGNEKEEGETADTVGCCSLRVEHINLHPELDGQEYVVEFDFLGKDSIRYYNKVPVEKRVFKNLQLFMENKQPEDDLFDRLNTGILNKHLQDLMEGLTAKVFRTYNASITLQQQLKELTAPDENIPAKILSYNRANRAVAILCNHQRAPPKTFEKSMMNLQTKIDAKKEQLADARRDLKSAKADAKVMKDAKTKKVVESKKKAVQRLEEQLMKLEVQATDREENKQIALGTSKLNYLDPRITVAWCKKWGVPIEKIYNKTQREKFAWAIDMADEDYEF
Summary of the method: as §1

E. coli Topo I, sequence (P06612 whole entry): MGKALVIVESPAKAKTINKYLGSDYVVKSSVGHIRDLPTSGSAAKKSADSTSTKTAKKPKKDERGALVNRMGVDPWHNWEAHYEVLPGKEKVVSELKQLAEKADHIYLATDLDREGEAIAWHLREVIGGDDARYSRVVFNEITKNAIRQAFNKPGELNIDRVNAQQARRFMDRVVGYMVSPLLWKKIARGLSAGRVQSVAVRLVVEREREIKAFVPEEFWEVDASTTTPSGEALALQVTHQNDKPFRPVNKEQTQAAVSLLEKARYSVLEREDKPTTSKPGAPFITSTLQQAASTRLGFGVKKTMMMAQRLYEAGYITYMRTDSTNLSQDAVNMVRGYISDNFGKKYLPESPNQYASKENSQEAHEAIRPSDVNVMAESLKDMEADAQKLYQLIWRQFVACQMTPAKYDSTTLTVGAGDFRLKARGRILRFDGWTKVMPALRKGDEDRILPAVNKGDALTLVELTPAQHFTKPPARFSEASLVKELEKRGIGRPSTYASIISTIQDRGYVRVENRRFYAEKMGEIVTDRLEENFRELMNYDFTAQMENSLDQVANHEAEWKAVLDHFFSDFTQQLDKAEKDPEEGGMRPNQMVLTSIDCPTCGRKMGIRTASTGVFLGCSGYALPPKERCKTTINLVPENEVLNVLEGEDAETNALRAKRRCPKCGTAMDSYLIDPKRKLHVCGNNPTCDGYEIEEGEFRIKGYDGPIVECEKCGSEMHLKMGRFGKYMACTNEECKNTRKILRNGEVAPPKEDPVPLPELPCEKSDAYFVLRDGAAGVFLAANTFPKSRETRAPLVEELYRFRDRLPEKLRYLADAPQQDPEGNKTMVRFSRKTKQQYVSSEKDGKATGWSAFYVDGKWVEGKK

COc1c(N2CC[C@@H](CN)C2)c(F)cc2c(=O)c(C(=O)O)cn(C3CC3)c12 [UING-5-249]
No^2: inhibition of E. coli Topo I [1] | inhibition of cTopo I [2] | inhibition of hTopo I [3]
